Test results as given in ChEMBL document CHEMBL3865820, “Bioactive Dibenzo-α-pyrone Derivatives from the Endophytic Fungus Rhizopycnis vagum Nitaf22” (J Nat Prod, 2016).
pIC50: −log10 of the molar value. In brackets after ≈: the same amount, converted by molar mass.

What was measured:
[1] = system: Xanthomonas euvesicatoria; assay: Antibacterial activity against Xanthomonas vesicatoria ATCC 11633 by broth dilution colorimetric assay; format: functional
Summary of the method: (§1)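 Modified broth dilution colorimetric assay in 96-well plates, run against a plant- and human-pathogen panel. Both MIC and median inhibitory concentration (IC50) were determined. Streptomycin sulfate served as the positive control.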

Bacillus subtilis [2] = assay: Antibacterial activity against Bacillus subtilis ATCC 11562 by broth dilution colorimetric assay; format: functional; summary of the method: as §1
[3] = system: Agrobacterium tumefaciens; assay: Antibacterial activity against Agrobacterium tumefaciens ATCC 11158 by broth dilution colorimetric assay; format: functional; summary of the method: as §1
[4] = system: Pseudomonas amygdali pv. lachrymans; assay: Antibacterial activity against Pseudomonas lachrymans ATCC 11921 by broth dilution colorimetric assay; format: functional; summary of the method: as §1
[5] = system: Staphylococcus haemolyticus; assay: Antibacterial activity against Staphylococcus haemolyticus ATCC 29970 by broth dilution colorimetric assay; format: functional; summary of the method: as §1
[6] = Antibacterial activity against Ralstonia solanacearum ATCC 11696 by broth dilution colorimetric assay; format: functional, Ralstonia solanacearum K60-1
Summary of the method: (§2)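 Modified broth dilution colorimetric assay in 96-well plates, reporting both minimum inhibitory concentration (MIC) and median inhibitory concentration (IC50). Streptomycin sulfate served as positive control.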

[7] = Cytotoxicity against human NCI-H1650 cells by MTT assay; format: functional, cell-based
Summary of the method: (§3)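 Microculture tetrazolium (MTT) assay on a panel of human carcinoma cell lines: colon HCT-116, hepatocellular HepG2, gastric BGC-823, NSCLC NCI-H1650, ovarian A2780, melanoma A375, lung adenocarcinoma A549, breast MCF-7 and pancreatic Capan2. IC50 values are reported in μM.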

[8] = Cytotoxicity against human BGC823 cells by MTT assay; format: functional, cell-based; conditions: BGC-823; summary of the method: as §3
[9] = Cytotoxicity against human A2780 cells by MTT assay; format: functional, cell-based; summary of the method: as §3
[10] = Cytotoxicity against human HCT116 cells by MTT assay; format: functional, cell-based; conditions: HCT-116; summary of the method: as §3
Pyricularia oryzae = assay: Antifungal activity against Magnaporthe oryzae assessed as inhibition of spore germination after 8 hrs by microscopic analysis; format: functional
Summary of the method: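 Spores taken from 7-day-old M. oryzae cultures (2 × 10^6 spores per mL). Compound in 10% aqueous ethanol was mixed 1:1 with the spore suspension on a concave slide and kept in a dark moist chamber at 25 °C for 8 h. Germination was counted by microscope. Inhibition % = [(Gc − Gt)/Gc] × 100 against 10% ethanol control, with triplicates. IC50 was obtained by linear regression; carbendazim served as positive control.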

[11] = Cytotoxicity against human HepG2 cells by MTT assay; format: functional, cell-based; summary of the method: as §3
[12] = Cytotoxicity against human MOLT3 cells; format: functional, cell-based; conditions: MOLT-3
[13] = Cytotoxicity against human MRC5 cells; format: toxicity, cell-based
[14] = Cytotoxicity against human HuCCa1 cells; format: functional, cell-based; conditions: HuCC-A1
[15] = Cytotoxicity against human MDA-MB-231 cells; format: functional, cell-based
[16] = Cytotoxicity against human T47D cells; format: functional, cell-based
[17] = Cytotoxicity against human HepG2 cells; format: functional, cell-based
[18] = Cytotoxicity against human HeLa cells; format: functional, cell-based
[19] = Cytotoxicity against human A549 cells; format: functional, cell-based
[20] = Cytotoxicity against human Capan2 cells by MTT assay; format: functional, cell-based; conditions: Capan-2; summary of the method: as §3
Bacillus subtilis [21] = assay: Antibacterial activity against Bacillus subtilis ATCC 11562 after 24 hrs by MTT based broth dilution colorimetric assay; format: functional; conditions: ATCC 11562, 24 h
[22] = system: Pseudomonas amygdali pv. lachrymans; assay: Antibacterial activity against Pseudomonas lachrymans ATCC 11921 after 24 hrs by MTT based broth dilution colorimetric assay; format: functional; conditions: ATCC 11921, 24 h; summary of the method: as §2
[23] = Cytotoxicity against human A375 cells by MTT assay; format: functional, cell-based; conditions: A-375; summary of the method: as §3
[24] = system: Agrobacterium tumefaciens; assay: Antibacterial activity against Agrobacterium tumefaciens ATCC 11158 after 24 hrs by MTT based broth dilution colorimetric assay; format: functional; conditions: ATCC 11158, 24 h
[25] = Cytotoxicity against human MCF7 cells by MTT assay; format: functional, cell-based; summary of the method: as §3
[26] = Cytotoxicity against human A549 cells by MTT assay; format: functional, cell-based; summary of the method: as §3
[27] = system: Xanthomonas euvesicatoria; assay: Antibacterial activity against Xanthomonas vesicatoria ATCC 11633 after 24 hrs by MTT based broth dilution colorimetric assay; format: functional; conditions: ATCC 11633, 24 h; summary of the method: as §2

Which MIC [1] does the source give for `COC1=C(N)[C@](C)(O)c2c(oc(=O)c3c(O)cc(OC)cc23)C1=O` here?
Its MIC is over 200 µg/mL.

What about the MIC (Bacillus subtilis [2]) of the same compound?
The MIC was over 200 µg/mL.

What about the MIC [3] of the same compound?
The MIC was over 200 µg/mL.

What about the MIC [4] of the same compound?
The MIC was over 200 µg/mL.

And the MIC [5]?
The MIC was over 200 µg/mL.

What about the MIC [6] of the same compound?
The MIC was over 200 µg/mL.

With `COc1cc(O)c2c(=O)oc3c(O)c(OC)cc(C)c3c2c1` as the compound, how does the MIC [1] read?
The MIC was over 200 µg/mL.

What about the MIC (Bacillus subtilis [2]) of the same compound?
Its MIC is over 200 µg/mL.

What about the pIC50 [7] of the same compound?
The pIC50 was under 5.00.

And the MIC [3]?
The MIC was over 200 µg/mL.

What about the MIC [4] of the same compound?
Its MIC is over 200 µg/mL.

And the MIC [5]?
The MIC was over 200 µg/mL.

What about the pIC50 [8] of the same compound?
Its pIC50 is under 5.00.

What about the MIC [6] of the same compound?
Its MIC is over 200 µg/mL.

And the pIC50 [9]?
The pIC50 was under 5.00.

What about the pIC50 [10] of the same compound?
Its pIC50 is under 5.00.

And the IC50 (Pyricularia oryzae)?
Its IC50 is over 200 µg/mL.

And the pIC50 [11]?
The pIC50 was under 5.00.

For `COC1=C(Cl)[C@](C)(O)c2c(oc(=O)c3c(O)cc(OC)cc23)C1=O`, which MIC [1] is on record?
The MIC was over 200 µg/mL.

And the IC50 (Bacillus subtilis [2])?
The IC50 was 21.6 µg/mL (≈ 61.2 µM).

What about the MIC (Bacillus subtilis [2]) of the same compound?
The MIC was 50 µg/mL (≈ 142 µM).

What about the pIC50 [12] of the same compound?
The pIC50 was 4.90 to 5.96.

And the pIC50 [7]?
Its pIC50 is 5.49.

What about the MIC [3] of the same compound?
The MIC was over 200 µg/mL.

And the pIC50 [13]?
The pIC50 was 4.90 to 5.96.

And the MIC [4]?
Its MIC is over 200 µg/mL.

What about the pIC50 [14] of the same compound?
The pIC50 was 4.90 to 5.96.

What about the pIC50 [15] of the same compound?
The pIC50 was 4.90 to 5.96.

What about the MIC [5] of the same compound?
The MIC was over 200 µg/mL.

What about the pIC50 [16] of the same compound?
The pIC50 was 4.90 to 5.96.

And the pIC50 [8]?
Its pIC50 is 5.11.

What about the pIC50 [17] of the same compound?
The pIC50 was 4.90 to 5.96.

What about the MIC [6] of the same compound?
The MIC was over 200 µg/mL.

And the pIC50 [9]?
The pIC50 was 5.44.

And the pIC50 [10]?
The pIC50 was 5.38.

What about the pIC50 [18] of the same compound?
The pIC50 was 4.90 to 5.96.

And the pIC50 [19]?
Its pIC50 is 4.90 to 5.96.

What about the IC50 (Pyricularia oryzae) of the same compound?
Its IC50 is 12 µg/mL (≈ 34 µM).

And the pIC50 [11]?
Its pIC50 is 5.23.

With `COc1cc(O)c2c(=O)oc3cc(O)cc(C)c3c2c1` as the compound, how does the pIC50 [20] read?
The pIC50 was under 4.30.

And the IC50 (Bacillus subtilis [21])?
Its IC50 is 16.7 to 34.3 µg/mL (≈ 61.3 to 126 µM).

What about the IC50 [22] of the same compound?
The IC50 was 16.7 to 34.3 µg/mL (≈ 61.3 to 126 µM).

And the pIC50 [23]?
Its pIC50 is under 4.30.

What about the IC50 [24] of the same compound?
Its IC50 is 16.7 to 34.3 µg/mL (≈ 61.3 to 126 µM).

What about the pIC50 [25] of the same compound?
The pIC50 was under 4.30.

And the pIC50 [26]?
Its pIC50 is 4.15.

And the IC50 [27]?
Its IC50 is 16.7 to 34.3 µg/mL (≈ 61.3 to 126 µM).

And the pIC50 [10]?
Its pIC50 is under 4.30.

What does the source list for `Cc1cc(O)cc2oc(=O)c3c(O)cc(O)cc3c12` [ALTERNARIOL]?
IC50 [1]: 4.9 µg/mL (≈ 19 µM); MIC [1]: 25 µg/mL (≈ 96.8 µM); IC50 (Bacillus subtilis [2]): 7 µg/mL (≈ 27.1 µM); MIC (Bacillus subtilis [2]): 50 µg/mL (≈ 194 µM); pIC50 [7]: < 5.00; IC50 [3]: 11.4 µg/mL (≈ 44.1 µM); MIC [3]: 50 µg/mL (≈ 194 µM); IC50 [4]: 3.5 µg/mL (≈ 13.6 µM); MIC [4]: 25 µg/mL (≈ 96.8 µM); IC50 [5]: 7.9 µg/mL (≈ 30.6 µM); MIC [5]: 50 µg/mL (≈ 194 µM); pIC50 [8]: < 5.00; IC50 [6]: 5.5 µg/mL (≈ 21.3 µM); MIC [6]: 25 µg/mL (≈ 96.8 µM); pIC50 [9]: < 5.00; pIC50 [10]: < 5.00; IC50 (Pyricularia oryzae): > 200 µg/mL; pIC50 [11]: < 5.00

Which IC50 (Pyricularia oryzae) does the source give for `COC(=O)Nc1nc2ccccc2[nH]1` [CARBENDAZIM] here?
The IC50 was 6.9 µg/mL (≈ 36.1 µM).

With `CC(=O)O[C@H]1C(=O)[C@@]2(C)[C@H]([C@H](OC(=O)c3ccccc3)[C@]3(O)C[C@H](OC(=O)[C@H](O)[C@@H](NC(=O)c4ccccc4)c4ccccc4)C(C)=C1C3(C)C)[C@]1(OC(C)=O)CO[C@@H]1C[C@@H]2O` [PACLITAXEL] as the compound, how does the pIC50 [20] read?
Its pIC50 is 7.77.

And the pIC50 [23]?
The pIC50 was 7.66.

What about the pIC50 [7] of the same compound?
Its pIC50 is 7.17.

What about the pIC50 [25] of the same compound?
Its pIC50 is 9.22.

And the pIC50 [26]?
Its pIC50 is 7.64.

What about the pIC50 [8] of the same compound?
Its pIC50 is 8.48.

And the pIC50 [9]?
The pIC50 was 7.42.

And the pIC50 [10]?
Its pIC50 is 8.40 to 9.05.

And the pIC50 [11]?
The pIC50 was 7.92.

Which IC50 [1] does the source give for `CN[C@@H]1[C@H](O[C@H]2[C@H](O[C@H]3[C@H](O)[C@@H](O)[C@H](N=C(N)N)[C@@H](O)[C@@H]3N=C(N)N)O[C@@H](C)[C@]2(O)C=O)O[C@@H](CO)[C@H](O)[C@H]1O.CN[C@@H]1[C@H](O[C@H]2[C@H](O[C@H]3[C@H](O)[C@@H](O)[C@H](N=C(N)N)[C@@H](O)[C@@H]3N=C(N)N)O[C@@H](C)[C@]2(O)C=O)O[C@@H](CO)[C@H](O)[C@H]1O.O=S(=O)(O)O.O=S(=O)(O)O.O=S(=O)(O)O` [STREPTOMYCIN SULFATE] here?
The IC50 was 2.6 µg/mL.

What about the MIC [1] of the same compound?
Its MIC is 10 µg/mL.

What about the IC50 (Bacillus subtilis [2]) of the same compound?
The IC50 was 1.4 µg/mL.

And the MIC (Bacillus subtilis [2])?
Its MIC is 5 µg/mL.

And the IC50 [3]?
The IC50 was 1.4 µg/mL.

And the MIC [3]?
Its MIC is 5 µg/mL.

And the IC50 [4]?
The IC50 was 2.3 µg/mL.

What about the MIC [4] of the same compound?
Its MIC is 7.5 µg/mL.

And the IC50 [5]?
Its IC50 is 1.4 µg/mL.

And the MIC [5]?
The MIC was 5 µg/mL.

What about the IC50 [6] of the same compound?
Its IC50 is 1.2 µg/mL.

What about the MIC [6] of the same compound?
Its MIC is 5 µg/mL.
